Measurements: ChEMBL document CHEMBL1165869, “Synthesis, characterization and antihypertensive activity of pyridazinone derivatives” (2010)

Each compound was assayed on Rattus norvegicus (assay: Antihypertensive activity against methyl prednisolone acetate-indcuced hypertension in normotensive albino rat assessed as reduction in mean arterial pressure at 20 mg/kg, ip after 1 hr). Settings: route intraperitoneal.
Type: functional, Artery
Parameters: scale not given: the % may be the effect or the level left
In short: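 Albino rats (200–250 g), conditioned in restrainer 10 min daily for one week; hypertension induced by s.c. methyl prednisolone acetate 20 mg/kg/wk for 2 weeks. Compound suspended in 1% CMC, given i.p.; mean arterial pressure read 1 h later in conscious rats by non-invasive tail-cuff. Groups of 5; mean ± SEM; one-way ANOVA with Dunnett test versus hypertensive control.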
Work on `O=C1CCC(c2ccc(Cl)cc2)=NN1Cn1ccc2ccccc21` yielded an Activity of 36.3%. For `O=C1CCC(c2ccc(-c3ccccc3)cc2)=NN1Cn1cncn1`, the Activity was 39.5%. Work on `CC(C)Cc1ccc(C2=NN(CN3c4ccccc4Sc4ccccc43)C(=O)CC2)cc1` yielded an Activity of 25.58%. `O=C1CCC(c2ccccc2)=NN1CN1CCCC1` showed an Activity of 19.11%. `O=C1CCC(c2ccc(-c3ccccc3)cc2)=NN1CN1CCCC1` showed an Activity of 30.14%. For `O=C1CCC(c2ccccc2)=NN1Cn1ccc2ccccc21`, the Activity was 15.81%. For `Cc1ccc(C2=NN(CN3CCOCC3)C(=O)CC2)cc1`, the Activity was 14.12%. For `CC(C)Cc1ccc(C2=NN(Cn3ccc4ccccc43)C(=O)CC2)cc1`, the Activity was 28.91%. Work on `O=C1CCC(c2ccc(Cl)cc2)=NN1CN1CCNCC1` yielded an Activity of 28.78%. `CCc1ccc(C2=NN(Cn3ccc4ccccc43)C(=O)CC2)cc1` showed an Activity of 32.97%. Compound `COc1ccc(C2=NN(CN3CCCCC3)C(=O)CC2)cc1` has an Activity of 27.16%. Work on `CCc1ccc(C2=NN(CN3CCNCC3)C(=O)CC2)cc1` yielded an Activity of 36.05%. `COc1ccc(C2=NN(CN3CCCC3)C(=O)CC2)cc1` was tested, and the Activity was 31.62%. For `O=C1CCC(c2ccccc2)=NN1CN1c2ccccc2Sc2ccccc21`, the Activity was 42.4%. Work on `CCc1ccc(C2=NN(CN3CCN(C)CC3)C(=O)CC2)cc1` yielded an Activity of 47.14%. `O=C1CCC(c2ccccc2)=NN1CN1CCOCC1` showed an Activity of 31.21%. With `O=C1CCC(c2ccc(Cl)cc2)=NN1CN1CCCC1` the Activity was 30.01%. `CC(C)Cc1ccc(C2=NN(CN3CCN(C)CC3)C(=O)CC2)cc1` showed an Activity of 28.29%. Work on `O=C1CCC(c2ccc(Cl)cc2)=NN1Cn1cncn1` yielded an Activity of 29.77%. With `Cc1ccc(C2=NN(Cn3ccc4ccccc43)C(=O)CC2)cc1` the Activity was 23.85%. `COc1ccc(C2=NN(CN3CCN(C)CC3)C(=O)CC2)cc1` showed an Activity of 36.05%. `CC(C)Cc1ccc(C2=NN(CN3CCCC3)C(=O)CC2)cc1` showed an Activity of 32.97%. With `COc1ccc(C2=NN(CN3CCOCC3)C(=O)CC2)cc1` the Activity was 29.77%. `O=C1CCC(c2ccc(-c3ccccc3)cc2)=NN1CN1CCNCC1` showed an Activity of 30.14%. In the case of `CN1CCN(CN2N=C(c3ccc(Cl)cc3)CCC2=O)CC1`, the Activity is reported as 39.5%. `COc1ccc(C2=NN(CN3CCNCC3)C(=O)CC2)cc1` showed an Activity of 35.44%. `O=C1CCC(c2ccc(Cl)cc2)=NN1CN1CCOCC1` showed an Activity of 25.83%. In the case of `CC(C)Cc1ccc(C2=NN(CN3CCCCC3)C(=O)CC2)cc1`, the Activity is reported as 16.09%. Work on `O=C1CCC(c2ccc(-c3ccccc3)cc2)=NN1Cn1ccc2ccccc21` yielded an Activity of 33.46%. For `CC(C)Cc1ccc(C2=NN(CN3CCOCC3)C(=O)CC2)cc1`, the Activity was 24.22%. Work on `COc1ccc(C2=NN(Cn3ccc4ccccc43)C(=O)CC2)cc1` yielded an Activity of 32.72%. `O=C1CCC(c2ccc(-c3ccccc3)cc2)=NN1CN1CCOCC1` was tested, and the Activity was 29.52%. Compound `Cc1ccc(C2=NN(CN3CCN(C)CC3)C(=O)CC2)cc1` has an Activity of 39.13%. `COc1ccc(C2=NN(CN3c4ccccc4Sc4ccccc43)C(=O)CC2)cc1` showed an Activity of 33.83%. For `Cc1ccc(C2=NN(CN3CCCC3)C(=O)CC2)cc1`, the Activity was 31.74%. `CCc1ccc(C2=NN(CN3CCCCC3)C(=O)CC2)cc1` gave an Activity of 30.51%. `O=C1CCC(c2ccc(-c3ccccc3)cc2)=NN1CN1c2ccccc2Sc2ccccc21` showed an Activity of 25.91%. `O=C1CCC(c2ccc(-c3ccccc3)cc2)=NN1CN1CCCCC1` showed an Activity of 29.52%. Work on `Cc1ccc(C2=NN(Cn3cncn3)C(=O)CC2)cc1` yielded an Activity of 41.16%. `O=C1CCC(c2ccc(Cl)cc2)=NN1CN1c2ccccc2Sc2ccccc21` showed an Activity of 38.88%. `CN1CCN(CN2N=C(c3ccccc3)CCC2=O)CC1` was tested, and the Activity was 39.93%. `O=C1CCC(c2ccccc2)=NN1Cn1cncn1` showed an Activity of 38.7%. Compound `O=C1CCC(c2ccccc2)=NN1CN1CCNCC1` has an Activity of 41.99%. Work on `O=C1CCC(c2ccccc2)=NN1CN1CCCCC1` yielded an Activity of 33.46%. `CN1CCN(CN2N=C(c3ccc(-c4ccccc4)cc3)CCC2=O)CC1` was tested, and the Activity was 25.58%. `Cc1ccc(C2=NN(CN3c4ccccc4Sc4ccccc43)C(=O)CC2)cc1` showed an Activity of 34.94%. With `NNc1nncc2ccccc12` [HYDRALAZINE] the Activity was 40.76%. Compound `CCc1ccc(C2=NN(CN3CCCC3)C(=O)CC2)cc1` has an Activity of 44.31%. `CCc1ccc(C2=NN(Cn3cncn3)C(=O)CC2)cc1` gave an Activity of 29.52%. For `Cc1ccc(C2=NN(CN3CCCCC3)C(=O)CC2)cc1`, the Activity was 35.56%. `CCc1ccc(C2=NN(CN3c4ccccc4Sc4ccccc43)C(=O)CC2)cc1` was tested, and the Activity was 36.17%. With `CCc1ccc(C2=NN(CN3CCOCC3)C(=O)CC2)cc1` the Activity was 47.31%. For `Cc1ccc(C2=NN(CN3CCNCC3)C(=O)CC2)cc1`, the Activity was 40.98%. `O=C1CCC(c2ccc(Cl)cc2)=NN1CN1CCCCC1` gave an Activity of 24.84%. With `COc1ccc(C2=NN(Cn3cncn3)C(=O)CC2)cc1` the Activity was 29.27%. Compound `CC(C)Cc1ccc(C2=NN(CN3CCNCC3)C(=O)CC2)cc1` has an Activity of 32.48%. `CC(C)Cc1ccc(C2=NN(Cn3cncn3)C(=O)CC2)cc1` gave an Activity of 34.94%.
